This excerpt belongs to a sample that is enriched for hits.
E coli WT inh: growth inhibitors of wild type E. coli, primary screen, strain BW25113 wild type, absorbance readout; E. coli BW25113 growth inhibition, OD600; actives 0.05% (n = 20,000); inhibition, % at 10 µM; in the data active = inhibition above about 40%;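 also: bacteria exposed to compound for 20 hours at 37 °C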
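Material: bacterial strain in a whole-cell growth screen; Amount: inoculum from a 1:1000 dilution of a 1.5 h subculture; Buffer or medium: LB plus kanamycin 50 µg/mL; Dosing: one dose, 10 µM final; Times: compound exposure of 20 h at 37 °C; Measured by: absorbance at 615 nm as a measure of bacterial growth.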
Starred values were filed as active, the others as inactive.

SMILES	E coli WT inh
CC(C)=CCC12CN3CCN(CC(C3)C1=O)C2	-16
CCOc1ccc(-n2c(O)c(C=NCCN3CCNCC3)c(=O)[nH]c2=O)cc1	8
CN(C)[C@@H]1C(=O)C(C(N)=O)=C(O)[C@@]2(O)C(=O)C3=C(O)c4c(O)cccc4[C@@](C)(O)[C@H]3[C@H](O)[C@@H]12	40*
Cc1cccnc1NC1=NCC(C)S1 (stereo not given)	-14
Cc1onc(-c2ccccc2)c1C(=O)N1CCC2(CC1)OCCO2	-3

Screening results: PubChem BioAssay, SRMLSC
